Our source for the Ki values is ChEMBL document CHEMBL1139414, “Conformationally constrained analogues of diacylglycerol. 29. Cells sort diacylglycerol-lactone chemical zip codes to produce diverse and selective biological activities” (J Med Chem, 2008).

Each structure is given as a SMILES string.

This experiment concerns the target Protein kinase C alpha type (Mus musculus, UniProt P20444). Put plainly: Displacement of [3H]PDBu form mouse PKCalpha by scintillation counting. The essentials:
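Partially purified mouse PKCα; competition with [³H]PDBU. ID50 obtained by fitting a sigmoidal competition curve and converted to Ki = ID50/(1+L/Kd). Pure compounds tested at 6–7 concentrations; crude library compounds at a single 1 μM concentration. Triplicates per concentration, at least three experiments; mean ± SEM.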
(In general: Loss of bound radioactivity is the signal in a displacement assay; it reports binding, not function.)
As for `CC(C)C(=O)OCC1(CO)C/C(=C/c2ccc(F)c(Cl)c2)C(=O)O1` (stereo not drawn), the Ki – broadly, a measure of affinity in units of concentration, obtained from inhibition or displacement – was found to be 119 nM.
The figure for `CC(C)(C)C(=O)OCC1(CO)C/C(=C/c2ccc(F)cc2)C(=O)O1` (racemic) is 88.4 nM.
The figure for `CC(C)(C)C(=O)OCC1(CO)C/C(=C/c2ccc(Br)cc2)C(=O)O1` (racemic) is 26.1 nM.
With `CCCC(CCC)C(=O)OCC1(CO)C/C(=C/c2cccc(C(F)(F)F)c2)C(=O)O1` (racemic), the Ki came to 15.5 nM. This Ki is about 1.7-fold lower than that of the compound before.
The figure for `CC(C)(C)C(=O)OCC1(CO)C/C(=C/c2ccc(Cl)c(F)c2)C(=O)O1` (racemic) is 36.7 nM.
Take `CC(C)(C)CC(=O)OCC1(CO)C/C(=C/c2ccc(Cl)cc2)C(=O)O1` (racemic): the inhibition constant Ki came to 26.5 nM.
The compound `CC(C)(C)CC(=O)OCC1(CO)C/C(=C/c2ccc(Br)cc2)C(=O)O1` (racemic) yielded a Ki of 50.2 nM.
The figure for `CCCC(CCC)C(=O)OCC1(CO)C/C(=C/c2cc(C(F)(F)F)cc(C(F)(F)F)c2)C(=O)O1` (racemic) is 27.3 nM.
Under `CC(C)(C)CC(=O)OCC1(CO)C/C(=C/c2ccc(OC(F)(F)F)cc2)C(=O)O1` (racemic) stands 24.6 nM.
Under `CC(C)(C)C(=O)OCC1(CO)C/C(=C/c2ccc(F)c(Br)c2)C(=O)O1` (racemic) stands 19.3 nM.
The compound `CC(C)(C)CC(=O)OCC1(CO)C/C(=C/c2ccccc2C(F)(F)F)C(=O)O1` (racemic) gave a Ki of 41.4 nM.
The figure for `CC(C)(C)CC(=O)OCC1(CO)C/C(=C/c2cc(C(F)(F)F)cc(C(F)(F)F)c2)C(=O)O1` (racemic) is 51.1 nM.
Under `CC(C)(C)CC(=O)OCC1(CO)C/C(=C/c2ccc(F)c(Cl)c2)C(=O)O1` (racemic) stands 26.4 nM; under `CC(C)(C)CC(=O)OCC1(CO)C/C(=C/c2ccc(Cl)c(F)c2)C(=O)O1` (racemic), 45.1 nM.
The figure for `CCCC(CCC)C(=O)OCC1(CO)C/C(=C/c2ccc(Br)cc2)C(=O)O1` (racemic) is 10.7 nM.
Take `CCCCC(CC)C(=O)OCC1(CO)C/C(=C/c2ccc(-c3ccc(C(F)(F)F)cc3)cc2)C(=O)O1` (racemic): the Ki was found to be 27.4 nM. This Ki is about 2.6-fold higher than that of the compound before.
Under `CC(CC(=O)OCC1(CO)C/C(=C/c2ccc(F)cc2)C(=O)O1)CC(C)(C)C` (racemic) stands 16.8 nM.
The figure for `CCCCC(CC)C(=O)OCC1(CO)C/C(=C/c2ccc(OC(F)(F)F)cc2)C(=O)O1` (racemic) is 15.2 nM.
The figure for `CCCCC(CC)C(=O)OCC1(CO)C/C(=C/c2ccccc2C(F)(F)F)C(=O)O1` (racemic) is 22.8 nM.
For the compound `CCCCC(CC)C(=O)OCC1(CO)C/C(=C/c2cc(C(F)(F)F)cc(C(F)(F)F)c2)C(=O)O1` (racemic), affinity was put at a Ki of 17.3 nM. The Ki values of the last two compounds are within 1.5-fold of each other.
`CC(CC(=O)OCC1(CO)C/C(=C/c2ccc(C(F)(F)F)cc2)C(=O)O1)CC(C)(C)C` (racemic) came in with a Ki of 18.4 nM.
Under `CC(CC(=O)OCC1(CO)C/C(=C/c2ccc(-c3ccc(C(F)(F)F)cc3)cc2)C(=O)O1)CC(C)(C)C` (racemic) stands 49.7 nM; under `CCCCC(CC)C(=O)OCC1(CO)C/C(=C/c2cccc(C(F)(F)F)c2)C(=O)O1` (racemic), 9.4 nM; under `CCCC(CCC)C(=O)OCC1(CO)C/C(=C/c2ccc(-c3ccc(C(F)(F)F)cc3)cc2)C(=O)O1` (racemic), 40.6 nM.
Under `CC(CC(=O)OCC1(CO)C/C(=C/c2cc(C(F)(F)F)cc(C(F)(F)F)c2)C(=O)O1)CC(C)(C)C` (racemic) stands 30.1 nM; under `CC(CC(=O)OCC1(CO)C/C(=C/c2ccc(F)c(Cl)c2)C(=O)O1)CC(C)(C)C` (racemic), 22.4 nM; under `CC(CC(=O)OCC1(CO)C/C(=C/c2ccc(Cl)c(F)c2)C(=O)O1)CC(C)(C)C` (racemic), 38.3 nM.
Under `CC(CC(=O)OCC1(CO)C/C(=C/c2ccc(Br)cc2)C(=O)O1)CC(C)(C)C` (racemic) stands 27.3 nM; under `CCCC(CCC)C(=O)OCC1(CO)C/C(=C/c2ccc(OC(F)(F)F)cc2)C(=O)O1` (racemic), 16.4 nM.
Regarding `CCCC(CCC)C(=O)OCC1(CO)C/C(=C/c2ccc(Cl)cc2)C(=O)O1` (racemic), the Ki amounted to 13.1 nM.
Under `CC(C)(C)CC(=O)OCC1(CO)C/C(=C/c2ccc(F)c(Br)c2)C(=O)O1` (racemic) stands 19.3 nM; under `CCC(C(=O)OCC1(CO)C/C(=C/c2ccc(Br)cc2)C(=O)O1)c1ccccc1` (racemic), 33 nM.
The figure for `CCC(C(=O)OCC1(CO)C/C(=C/c2ccc(F)c(Cl)c2)C(=O)O1)c1ccccc1` (racemic) is 31.9 nM; for `CC(CC(=O)OCC1(CO)C/C(=C/c2ccc(F)c(Br)c2)C(=O)O1)CC(C)(C)C` (racemic) it is 17.4 nM.
Compound `CCC(C(=O)OCC1(CO)C/C(=C/c2ccc(F)cc2)C(=O)O1)c1ccccc1` (racemic) showed a Ki of 84.3 nM. Compared with the last compound, the Ki is about 4.8-fold higher.
Under `CCC(C(=O)OCC1(CO)C/C(=C/c2ccccc2C(F)(F)F)C(=O)O1)c1ccccc1` (racemic) stands 59 nM; under `CCC(C(=O)OCC1(CO)C/C(=C/c2ccc(Cl)cc2)C(=O)O1)c1ccccc1` (racemic), 47.6 nM; under `CCC(C(=O)OCC1(CO)C/C(=C/c2cc(C(F)(F)F)cc(C(F)(F)F)c2)C(=O)O1)c1ccccc1` (racemic), 52.9 nM.
Under `CCC(C(=O)OCC1(CO)C/C(=C/c2ccc(C(F)(F)F)cc2)C(=O)O1)c1ccccc1` (racemic) stands 41.7 nM.
Under `CCC(C(=O)OCC1(CO)C/C(=C/c2ccc(OC(F)(F)F)cc2)C(=O)O1)c1ccccc1` (racemic) stands 82.7 nM; under `CCCCC(CC)C(=O)OCC1(CO)C/C(=C/c2ccc(F)c(Cl)c2)C(=O)O1` (racemic), 11 nM.
`O=C1OC(CO)(COC(=O)C(c2ccccc2)c2ccccc2)C/C1=C/c1ccc(C(F)(F)F)cc1` (racemic) displayed a Ki of 52.4 nM. Against the preceding compound, the Ki is about 4.8-fold higher.
Under `CC(C)(C)C(=O)OCC1(CO)C/C(=C/c2ccccc2C(F)(F)F)C(=O)O1` (racemic) stands 54.5 nM; under `CC(C)(C)C(=O)OCC1(CO)C/C(=C/c2cccc(C(F)(F)F)c2)C(=O)O1` (racemic), 28.1 nM.
The figure for `CC(C)(C)C(=O)OCC1(CO)C/C(=C/c2cc(C(F)(F)F)cc(C(F)(F)F)c2)C(=O)O1` (racemic) is 39.8 nM; for `CC(C)(C)C(=O)OCC1(CO)C/C(=C/c2ccc(OC(F)(F)F)cc2)C(=O)O1` (racemic) it is 22.5 nM; for `O=C1OC(CO)(COC(=O)C(c2ccccc2)c2ccccc2)C/C1=C/c1ccc(Br)cc1` (racemic) it is 58.9 nM.
Under `O=C1OC(CO)(COC(=O)C(c2ccccc2)c2ccccc2)C/C1=C/c1ccc(F)c(Cl)c1` (racemic) stands 73 nM.
On to `O=C1OC(CO)(COC(=O)C(c2ccccc2)c2ccccc2)C/C1=C/c1ccc(OC(F)(F)F)cc1` (racemic), for which affinity was put at a Ki of 97.6 nM. The Ki values of the last two compounds are within 1.5-fold of each other.
Under `O=C1OC(CO)(COC(=O)C(c2ccccc2)c2ccccc2)C/C1=C/c1ccccc1C(F)(F)F` (racemic) stands 133 nM; under `O=C1OC(CO)(COC(=O)C(c2ccccc2)c2ccccc2)C/C1=C/c1cccc(C(F)(F)F)c1` (racemic), 61.9 nM; under `O=C1OC(CO)(COC(=O)C(c2ccccc2)c2ccccc2)C/C1=C/c1ccc(F)cc1` (racemic), 81.8 nM.
Under `O=C1OC(CO)(COC(=O)C(c2ccccc2)c2ccccc2)C/C1=C/c1ccc(Cl)c(F)c1` (racemic) stands 90.7 nM.
Under `CCC(C(=O)OCC1(CO)C/C(=C/c2ccc(F)c(Br)c2)C(=O)O1)c1ccccc1` (racemic) stands 22.3 nM.
`O=C1OC(CO)(COC(=O)C(c2ccccc2)c2ccccc2)C/C1=C/c1ccc(-c2ccc(C(F)(F)F)cc2)cc1` (racemic) returned a Ki of 111 nM. Against the preceding compound, the Ki is about 5-fold higher.
Under `CC(C)(C)C(=O)OCC1(CO)C/C(=C/c2ccc(Cl)cc2)C(=O)O1` (racemic) stands 29.4 nM.
The figure for `CC(C)(C)CC(=O)OCC1(CO)C/C(=C/c2ccc(F)cc2)C(=O)O1` (racemic) is 108 nM; for `CC(C)(C)CC(=O)OCC1(CO)C/C(=C/c2cccc(C(F)(F)F)c2)C(=O)O1` (racemic) it is 23.2 nM; for `CC(C)(C)CC(=O)OCC1(CO)C/C(=C/c2ccc(C(F)(F)F)cc2)C(=O)O1` (racemic) it is 24.7 nM.
The figure for `CC(C)(C)CC(=O)OCC1(CO)C/C(=C/c2ccc(-c3ccc(C(F)(F)F)cc3)cc2)C(=O)O1` (racemic) is 37 nM.
`CCCCC(CC)C(=O)OCC1(CO)C/C(=C/c2ccc(Br)cc2)C(=O)O1` (racemic) had a Ki of 8.5 nM. Compared with the last compound, the Ki is about 4.4-fold lower.
Regarding `CCC(C(=O)OCC1(CO)C/C(=C/c2cccc(C(F)(F)F)c2)C(=O)O1)c1ccccc1` (racemic), the affinity, expressed as Ki, was 30.2 nM.
The figure for `CCC(C(=O)OCC1(CO)C/C(=C/c2ccc(Cl)c(F)c2)C(=O)O1)c1ccccc1` (racemic) is 45.1 nM.
The figure for `CC(CC(=O)OCC1(CO)C/C(=C/c2ccccc2C(F)(F)F)C(=O)O1)CC(C)(C)C` (racemic) is 33.3 nM; for `CCCCCC/C=C1/CC(CO)(COC(=O)CCCCCC)OC1=O` (racemic) it is 37 nM.
The figure for `CCCCC(CC)C(=O)OCC1(CO)C/C(=C/c2ccc(F)cc2)C(=O)O1` (racemic) is 15.1 nM; for `CC(CC(=O)OCC1(CO)C/C(=C/c2ccc(Cl)cc2)C(=O)O1)CC(C)(C)C` (racemic) it is 16.8 nM; for `CC(CC(=O)OCC1(CO)C/C(=C/c2ccc(OC(F)(F)F)cc2)C(=O)O1)CC(C)(C)C` (racemic) it is 20.4 nM.
On to `CC(C)(C)C(=O)OCC1(CO)C/C(=C/c2ccc(C(F)(F)F)cc2)C(=O)O1` (racemic), for which the affinity corresponds to a Ki of 36.3 nM.
The figure for `O=C1OC(CO)(COC(=O)C(c2ccccc2)c2ccccc2)C/C1=C/c1cc(C(F)(F)F)cc(C(F)(F)F)c1` (racemic) is 79.5 nM; for `O=C1OC(CO)(COC(=O)C(c2ccccc2)c2ccccc2)C/C1=C/c1ccc(Cl)cc1` (racemic) it is 73.4 nM; for `CC(C)(C)C(=O)OCC1(CO)C/C(=C/c2ccc(-c3ccc(C(F)(F)F)cc3)cc2)C(=O)O1` (racemic) it is 27.2 nM.
For the compound `O=C1OC(CO)(COC(=O)C(c2ccccc2)c2ccccc2)C/C1=C/c1ccc(F)c(Br)c1` (racemic), the inhibitory constant (Ki) stood at 37.9 nM. The Ki values of the last two compounds are within 1.5-fold of each other.
